# NadD block = blocks S. aureus nicotinate mononucleotide adenylyltransferase. hit rate 0.78% among 360,000. purified NadD enzyme, colorimetric absorbance read-out. inhibition, % at 20 µM; in the data active = inhibition above about 26%
# PP5 primary = PP5 (human) phosphatase inhibition | P53041 | purified PP5c, OMFP substrate fluorescence | inhibition, % at 6.7 µM | hit rate 0.18% among 320,000 | AID 1987;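 active = inhibition above the campaign's mean inhibition across all tested compounds plus 3 SD, cut at about 9.5% in these data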;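 note: 0% = DMSO only and 100% = 100 µM cantharidin control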
# Myeloid diff 2 = promotes myeloid progenitor differentiation. calls only at 10 µM. ER-HoxA9 myeloid progenitors, lysozyme-GFP differentiation, flow cytometry. hit rate 1% among 360,000. AID 624256;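 active = normalized GFP-positive differentiation at or above the plate's own cutoff, the solvent-only control mean plus 3 SD; inconclusive = no clear call, values can overlap the other calls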;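 note: cells exposed to compound for four days before flow analysis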
# PP1 inh = counter-screen for PP5 inhibitors: inhibitors of human PP1-alpha. purified PP1alpha, OMFP fluorescence. inhibition, % at 6.7 µM. hit rate 0.9% among 320,000. AID 2235;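 active = inhibition above the mean inhibition of all tested compounds plus 3 SD, computed separately for each screening campaign, cut at about 15% in these data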
# Target sequence (P62136 whole entry, looked up): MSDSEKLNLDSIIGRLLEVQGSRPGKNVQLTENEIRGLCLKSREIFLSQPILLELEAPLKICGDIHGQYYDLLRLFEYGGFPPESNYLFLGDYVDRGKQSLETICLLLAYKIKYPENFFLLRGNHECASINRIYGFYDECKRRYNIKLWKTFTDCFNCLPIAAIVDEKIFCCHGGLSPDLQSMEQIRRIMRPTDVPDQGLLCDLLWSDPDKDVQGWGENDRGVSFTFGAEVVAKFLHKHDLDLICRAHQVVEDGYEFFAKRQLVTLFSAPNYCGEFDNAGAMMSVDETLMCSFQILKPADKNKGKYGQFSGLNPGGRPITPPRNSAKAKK
# core dimer inh = HCV core protein dimerization inhibition; TR-FRET GST/Flag-core106 dimerization, 1536-well; inhibition, % at 5 µM; hit rate 0.33% among 300,000; AID 1899;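 active = inhibition above the mean of all tested compounds plus 3 SD, set per screening campaign, cut at about 45% in these data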
#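 test system = GST/Flag-tagged HCV core106 proteins | probe or stimulus = Eu donor and XL665 acceptor anti-tag antibodies | times = compound-protein-antibody incubation 4 h at 22.5 °C | signal = TR-FRET, excitation 340 nm, emission 617 and 671 nm | measure = percent inhibition of core106 dimerization signal | controls = wells lacking GST-core106 and wells with excess unlabelled core106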
# CTSL1 counter = blocks F. hepatica cathepsin L1 in PFM18AAP counter-screen; recombinant F. hepatica cathepsin L1, Z-Leu-Arg-MCA fluorescence; inhibition, % at 5.96 µM; hit rate 0.49% among 300,000;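 active = inhibition above the mean of all tested compounds plus 3 SD, set per screening campaign, cut at about 17% in these data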;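 note: 0% = plate median of test compound wells and 100% = 1 µM Z-Phe-Ala-diazomethylketone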
# * hit, by the source's call; i = inactive; ? = inconclusive; / = not tested or not shown; + = active, no number. A selection: hits, their analogues and other compounds. The true share with any hit is near 3.1%.
SMILES,NadD block,PP5 primary,Myeloid diff 2,PP1 inh,core dimer inh,CTSL1 counter
CCOC(=O)C1CCN(C(=O)c2cccc(S(=O)(=O)NCc3ccccc3)c2)CC1,4,2,i,-1,/,/
CSCCC(NC(=O)COc1ccccc1)C(=O)OCCOc1ccc(C)cc1 (centres undefined),-9,2,i,1,/,/
CC(=O)c1cccc(N2Cc3ccccc3C2=NC(=O)CCl)c1,0,0,i,2,5,77*
COc1ccc(NC(=O)N2CCCCCC2)cc1OC,2,1,i,-2,6,2
Cc1ccc(N2C(=O)C(Cl)=C(N3CCOCC3)C2=O)cc1Cl,-7,2,i,-1,-11,38*
CC(C)c1ccc(CNC(=O)C2CCCN2S(=O)(=O)c2ccccc2)cc1 (centres undefined),3,-1,i,0,0,4
CCC(=O)Oc1oc(-c2ccccc2)nc1C=Nc1ccccc1OC,-2,0,i,3,17,25*
CCN1CC2([N+](=O)[O-])C=CC(=O)C([N+](=O)[O-])(C1)C2CC(=O)c1ccccc1 (centres undefined),13,1,i,1,54*,1
COCC(=O)Nc1nc(-c2ccc(C)cc2)c(C)s1,-3,2,i,-3,-2,-1
CCn1c(SC(=O)NC2CCCCC2)nnc1-c1cccs1,-8,1,i,-3,-3,55*
CCCNC(=O)c1cc2c3ccccc3n(C)c2s1,6,1,i,0,-12,8
CCOC(=O)C1(C)CCN1C(=O)c1ccc(C(=O)OC)cc1 (centres undefined),7,/,i,/,/,/
CC(C)(C)n1ncc2c(=O)n(Cc3ccc(Cl)c(Cl)c3)cnc21,-4,1,+,3,10,3
O=C(NC1CCCCCC1)c1ccc([N+](=O)[O-])s1,1,/,i,/,/,/
NS(=O)(=O)c1ccc(-c2ccc(/C=C3\SC(=S)N(C4CCS(=O)(=O)C4)C3=O)o2)cc1 (centres undefined),35*,6,i,4,16,-3
CCOC(=O)c1c(C)c(-c2ccccc2)n(CC(=O)NCCC(C)C)c1C,-11,1,i,2,6,89*
Cc1ccnc(N/C=C(/NC(=O)c2ccccc2)C(=O)N/N=C\c2ccc(F)cc2)n1,0,-3,i,1,1,20*
CC(C)CC(=O)NC(=S)Nc1ccccc1N1CCCC1,-7,0,i,0,4,20*
COc1ccc(-c2nc3c4ccccc4ccn3c2CC2CCCCC2)cc1OC,7,/,+,/,/,/
O=[N+]([O-])c1ccc(/C([O-])=C(/C(=S)NCc2ccco2)[n+]2ccccc2)cc1,12,-1,i,2,52*,1
O=C(COc1ccccc1Br)Nc1ccc(S(=O)(=O)N2CCCC2)cc1,-5,2,i,9,/,/
COc1ccc(NC(=O)COC(=O)CNC(=O)COc2ccccc2)cc1OC,-7,/,i,/,/,/
O=C(CCl)NC1CCCc2ccccc21 (centres undefined),-1,-1,i,7,-2,27*
COc1ccccc1CCc1nnc(N)s1,-3,5,i,-3,-11,0
Cc1ccc(O)c(NC(=O)c2cccc(S(=O)(=O)N3CCCCC3)c2)c1,-2,6,+,0,3,-2
SMILES,NadD block,PP5 primary,Myeloid diff 2,PP1 inh,core dimer inh,CTSL1 counter
CCCN1CCc2c(sc(NC(=O)c3ccc(S(=O)(=O)N4CCCC4)cc3)c2C(N)=O)C1,8,3,+,4,-12,-3
COc1ccc(C(=O)c2ccc(OC)c(OC)c2)cc1OC,-2,0,i,-3,3,2
Brc1ccc(CSc2ccc3nnc(-c4cccnc4)n3n2)cc1,4,0,/,8,13,-2
COc1ccc2ccccc2c1/C=N\NC(=O)c1cccnc1,-1,-1,i,-2,-9,4
CC(C)c1ccc(NC(=O)c2ccc(NS(C)(=O)=O)cc2)cc1,-1,4,+,1,2,-2
O=C(Nc1ccc(F)cc1)N1CCCCCC1,-5,1,i,1,-1,-2
COc1ccc(CC(N)c2csc(Nc3cccc(OC)n3)n2)cc1 (centres undefined),2,/,i,/,/,/
CC(=O)c1ccc(-c2ccc(C(=O)Nc3nc(-c4ccccn4)cs3)o2)cc1,21,/,i,/,/,/
COc1ccc(NC(=O)N(C)C[C@H]2Oc3ccc(NC(=O)Cc4ccccc4)cc3CC(=O)N([C@H](C)CO)C[C@H]2C)cc1,-3,/,i,/,/,/
O=C(CSCc1cc(=O)[nH][nH]1)Nc1ccc(F)cc1,0,2,i,0,-3,-2
Cc1ccc(S(=O)(=O)c2nc(S(C)(=O)=O)sc2N2CCCCC2C)cc1 (centres undefined),-11,4,+,1,7,-5
Cc1ccn2cc(CCNS(=O)(=O)c3ccc4ccccc4c3)nc2c1,-4,0,i,6,10,30*
O=C(NC(=S)Nc1cc(Cl)ccc1O)c1cccc(Br)c1,7,1,+,-1,6,-7
COc1cc(/C=N/NC(=O)c2cncc(Br)c2)cc([N+](=O)[O-])c1O,2,4,i,17*,-10,5
CCOC(=O)C1CCN(Cc2cc(=O)oc3c(C)c(C)ccc23)CC1,-9,-1,+,1,4,4
CCC1(c2ccc(F)cc2)NC(=O)N(CC(=O)N2CCN(S(=O)(=O)c3ccc(Cl)cc3)CC2)C1=O (centres undefined),-1,1,i,-4,5,-1
CC(=O)Nc1cccc(-c2ccnc3c2CC(C)(C(=O)Nc2ccc(Cl)cc2)O3)c1 (centres undefined),0,/,?,/,/,/
C#CCOCCOCCOCCNc1nc(N2CCOCC2)nc(N2CCN(C(=O)[C@H]([C@@H](C)CC)n3cc(CCCN=C(N)N)nn3)CC2)n1,-9,3,i,2,-20,7
CNC[C@H]1Oc2c(NS(=O)(=O)c3cccs3)cccc2C(=O)N([C@H](C)CO)C[C@@H]1C,2,/,i,/,/,/
CCOC(=O)N1CCN(C(=O)c2ccccc2N(Cc2ccccc2)S(=O)(=O)c2ccccc2)CC1,-3,1,i,0,0,1
N#Cc1ccc(-c2nc3cc(Cl)ccc3c(=O)n2O)cc1,-1,2,i,7,-5,-2
CCOC(=O)c1cccc(Nc2nc(-c3cccnc3)nc3ccccc23)c1,-6,7,+,10,10,-1
CCN(CC)C(C)C(=O)Nc1c2c(cc3c1CCC3)CCC2 (centres undefined),1,-1,+,-1,-5,5
